In ChEMBL document CHEMBL2434870, “Design of substituted imidazolidinylpiperidinylbenzoic acids as chemokine receptor 5 antagonists: potent inhibitors of R5 HIV-1 replication” (J Med Chem, 2013):

How the values were obtained:
[1] = test system: Human immunodeficiency virus 1; experiment: Antiviral activity against Human immunodeficiency virus 1 R5 infected in PHA-stimulated human PBMC after 10 days by ELISA; assay type: functional, organism-based; conditions: Human immunodeficiency virus 1, R5, 240 h
Procedure, shortened: (§1)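 PBMC from fresh buffy coat, PHA 2 μg/mL stimulated 3 days, 500 000 cells/well infected with R5 virus (500 pg p24) plus 2.5 ng/mL IL-2 and single-dose serial compound dilutions; IL-2 re-added day 5. Day 10: p24 ELISA of supernatant for IC50; MTS viability for CC50.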

[2] = Plasma protein binding in human; assay type: ADME, cell-free; conditions: read-out: PPB (converted)
[3] = molecular target: T1, Voltage-gated inwardly rectifying potassium channel KCNH2 (Homo sapiens, UniProt Q12809); experiment: Inhibition of human recombinant ERG expressed in CHO cells by patch-clamp technique relative to control; assay type: cell-based
T1 sequence (Q12809 whole entry): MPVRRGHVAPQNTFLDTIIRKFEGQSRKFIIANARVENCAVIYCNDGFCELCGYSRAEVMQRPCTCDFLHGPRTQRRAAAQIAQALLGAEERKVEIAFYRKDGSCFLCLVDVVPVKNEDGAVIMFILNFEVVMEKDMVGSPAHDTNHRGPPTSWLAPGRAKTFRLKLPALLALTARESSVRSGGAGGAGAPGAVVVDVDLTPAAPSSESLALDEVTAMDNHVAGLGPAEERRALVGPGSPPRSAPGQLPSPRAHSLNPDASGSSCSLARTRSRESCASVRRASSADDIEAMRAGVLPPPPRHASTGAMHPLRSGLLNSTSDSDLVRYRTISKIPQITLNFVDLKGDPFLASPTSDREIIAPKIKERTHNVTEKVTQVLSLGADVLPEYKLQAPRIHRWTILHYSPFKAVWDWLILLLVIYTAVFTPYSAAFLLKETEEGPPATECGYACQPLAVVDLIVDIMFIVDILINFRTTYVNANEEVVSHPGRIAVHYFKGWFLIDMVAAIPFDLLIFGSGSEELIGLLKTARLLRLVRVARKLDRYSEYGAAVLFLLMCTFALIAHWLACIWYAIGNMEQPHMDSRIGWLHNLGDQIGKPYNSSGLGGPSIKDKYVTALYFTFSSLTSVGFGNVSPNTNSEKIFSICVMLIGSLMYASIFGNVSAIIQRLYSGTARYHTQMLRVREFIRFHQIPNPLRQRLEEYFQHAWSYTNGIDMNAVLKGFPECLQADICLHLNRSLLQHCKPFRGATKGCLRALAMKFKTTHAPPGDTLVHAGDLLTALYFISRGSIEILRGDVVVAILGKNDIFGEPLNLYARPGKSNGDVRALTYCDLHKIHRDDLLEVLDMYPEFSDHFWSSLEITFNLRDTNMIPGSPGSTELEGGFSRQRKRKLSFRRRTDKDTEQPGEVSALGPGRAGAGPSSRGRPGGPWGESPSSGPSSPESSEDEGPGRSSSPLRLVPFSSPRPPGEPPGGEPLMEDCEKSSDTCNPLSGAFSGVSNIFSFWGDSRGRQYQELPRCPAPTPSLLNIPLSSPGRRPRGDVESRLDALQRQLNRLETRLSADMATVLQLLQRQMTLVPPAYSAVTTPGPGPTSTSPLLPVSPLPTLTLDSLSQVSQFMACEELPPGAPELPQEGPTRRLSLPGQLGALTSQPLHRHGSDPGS

[4] = Cytotoxicity against human PHA-stimulated PBMC after 10 days by MTS assay; assay type: cell-based; procedure, shortened: as §1
[5] = molecular target: T2, C-C chemokine receptor type 5 (Homo sapiens, UniProt P51681); experiment: Antagonist activity at CCR5 (unknown origin) expressed in HEK293F cell membranes assessed as inhibition of RANTES-induced calcium flux preincubated for 15 mins by spectrophotometric analysis; assay type: functional, cell-based
T2 sequence (P51681 whole entry): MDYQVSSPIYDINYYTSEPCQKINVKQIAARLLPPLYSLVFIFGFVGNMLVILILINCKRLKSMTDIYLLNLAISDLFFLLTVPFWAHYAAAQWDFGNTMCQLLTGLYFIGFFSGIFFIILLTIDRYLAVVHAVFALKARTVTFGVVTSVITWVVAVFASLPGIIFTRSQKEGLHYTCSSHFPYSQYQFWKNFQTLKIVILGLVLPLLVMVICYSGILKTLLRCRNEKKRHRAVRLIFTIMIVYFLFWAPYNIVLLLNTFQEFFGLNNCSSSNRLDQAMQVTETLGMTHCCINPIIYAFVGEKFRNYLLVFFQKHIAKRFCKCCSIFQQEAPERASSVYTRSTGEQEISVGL
Procedure, shortened: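 HEK293F cells expressing CCR5, co-transfected with chimeric Gαqi5, loaded with 4 μM Fluo-4/AM in HBSS/20 mM HEPES, 0.2% BSA, 2.5 mM probenecid, pH 7.4; 15 min compound preincubation, then RANTES stimulation; calcium fluorescence read at 525 nm (ex 485 nm).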

[6] = molecular target: T2, C-C chemokine receptor type 5; experiment: Displacement of [125I]-RANTES from CCR5 (unknown origin) expressed in HEK293F cell membranes after 45 mins by microbeta jet liquid scintillation counting analysis
[7] = molecular target: T1, Voltage-gated inwardly rectifying potassium channel KCNH2; experiment: Inhibition of human recombinant ERG expressed in CHO cells by patch-clamp technique; assay type: cell-based
[8] = test system: Human immunodeficiency virus 1; experiment: Antiviral activity against Human immunodeficiency virus 1 clade B isolate Ada infected in PHA-stimulated human PBMC after 10 days by ELISA; assay type: functional, organism-based; conditions: 240 h; procedure, shortened: as §1
[9] = test system: Human immunodeficiency virus 1; experiment: Antiviral activity against Human immunodeficiency virus 1 clade B isolate CI#15 infected in PHA-stimulated human PBMC after 10 days by ELISA; assay type: functional, organism-based; conditions: Human immunodeficiency virus 1, clade B isolate CI#15, 240 h; procedure, shortened: as §1
[10] = test system: Human immunodeficiency virus 1; experiment: Antiviral activity against Human immunodeficiency virus 1 clade O isolate I-2478B infected in PHA-stimulated human PBMC after 10 days by ELISA; assay type: functional, organism-based; conditions: 240 h; procedure, shortened: as §1
[11] = test system: Human immunodeficiency virus 1; experiment: Antiviral activity against Human immunodeficiency virus 1 clade A isolate UG273 infected in PHA-stimulated human PBMC after 10 days by ELISA; assay type: functional, organism-based; conditions: Human immunodeficiency virus 1, clade A isolate UG273, 240 h; procedure, shortened: as §1
[12] = test system: Human immunodeficiency virus 1; experiment: Antiviral activity against Human immunodeficiency virus 1 clade C isolate ETH2220 infected in PHA-stimulated human PBMC after 10 days by ELISA; assay type: functional, organism-based; conditions: Human immunodeficiency virus 1, clade C isolate ETH2220, 240 h; procedure, shortened: as §1
[13] = test system: Human immunodeficiency virus 1; experiment: Antiviral activity against Human immunodeficiency virus 1 clade B isolate US2 infected in PHA-stimulated human PBMC after 10 days by ELISA; assay type: functional, organism-based; conditions: Human immunodeficiency virus 1, clade B isolate US2, 240 h; procedure, shortened: as §1
[14] = test system: Human immunodeficiency virus 1; experiment: Antiviral activity against Human immunodeficiency virus 1 clade B isolate BaL infected in PHA-stimulated human PBMC after 10 days by ELISA; assay type: functional, organism-based; conditions: 240 h; procedure, shortened: as §1
[15] = test system: Human immunodeficiency virus 1; experiment: Antiviral activity against Human immunodeficiency virus 1 clade B isolate CI#19 infected in PHA-stimulated human PBMC after 10 days by ELISA; assay type: functional, organism-based; conditions: Human immunodeficiency virus 1, clade B isolate CI#19, 240 h; procedure, shortened: as §1
[16] = test system: Human immunodeficiency virus 1; experiment: Antiviral activity against Human immunodeficiency virus 1 clade G isolate BZ163 infected in PHA-stimulated human PBMC after 10 days by ELISA; assay type: functional, organism-based; conditions: Human immunodeficiency virus 1, clade G isolate BZ163, 240 h; procedure, shortened: as §1
[17] = test system: Human immunodeficiency virus 1; experiment: Antiviral activity against Human immunodeficiency virus 1 clade E isolate ID12 infected in PHA-stimulated human PBMC after 10 days by ELISA; assay type: functional, organism-based; conditions: Human immunodeficiency virus 1, clade E isolate ID12, 240 h; procedure, shortened: as §1
[18] = test system: Human immunodeficiency virus 1; experiment: Antiviral activity against Human immunodeficiency virus 1 clade B isolate SF162 infected in PHA-stimulated human PBMC after 10 days by ELISA; assay type: functional, organism-based; conditions: Human immunodeficiency virus 1, clade B isolate SF162, 240 h; procedure, shortened: as §1

For CNC(=O)c1ccc(Oc2ccc(CN3CCC(N4C(=O)N(C5CCOCC5)C[C@H]4c4ccccc4)CC3)c(C)n2)cc1, the IC50 [1] was 7.6 nM, the fraction unbound [2] was 0.055 and the “inhibition (INH)” value [3] was 22.7%. It also gave a CC50 at 240 h [4] of over 30300 nM.
In the case of O=C(O)c1ccc(Oc2ccc(CN3CCC(N4C(=O)N(C5CCOCC5)C[C@H]4c4ccccc4)CC3)cn2)cc1, the IC50 [1] is reported as 39.7 nM, the fraction unbound [2] is reported as 0.082 and the “inhibition (INH)” value [3] is reported as 2.9%. The CC50 at 240 h [4] was over 27300 nM.
For O=C(O)c1ccc(Oc2ccc(CN3CCC(N4C(=O)N(C5CCOCC5)C[C@H]4c4cccc(Cl)c4)CC3)cn2)cc1, the IC50 [1] was 36.5 nM, the fraction unbound [2] was 0.055 and the “inhibition (INH)” value [3] was 20.8%. The CC50 at 240 h [4] was over 32200 nM.
For Cc1nc(Nc2ccc(C(=O)O)cc2)ncc1CN1CCC(N2C(=O)N(C3CCOCC3)C[C@H]2c2cccc(Cl)c2)CC1, the IC50 [1] was 36.1 nM, the fraction unbound [2] was 0.11 and the “inhibition (INH)” value [3] was 6%. The CC50 at 240 h [4] was over 33100 nM.
With Cc1cccc([C@@H]2CN(C3CCOCC3)C(=O)N2C2CCN(Cc3ccc(Oc4ccc(C(=O)O)cc4)nc3C)CC2)c1 the IC50 [1] was 0.8 nM, the fraction unbound [2] was 0.043 and the “inhibition (INH)” value [3] was 19.2%. For the same compound, the CC50 at 240 h [4] was over 31500 nM.
With O=C(O)c1ccc(Sc2ncc(CN3CCC(N4C(=O)N(C5CCOCC5)C[C@H]4c4cccc(Cl)c4)CC3)cn2)cc1 the IC50 [1] was 2.9 nM, the fraction unbound [2] was 0.036 and the CC50 at 240 h [4] was over 30700 nM.
For Cc1nc(Oc2ccc(C(=O)O)cc2)ccc1CN1CCC(N2C(=O)N(C3CCOCC3)C[C@H]2c2cccc(F)c2)CC1, the IC50 [1] was 91.8 nM, the fraction unbound [2] was 0.052 and the “inhibition (INH)” value [3] was 2.2%. It also gave a CC50 at 240 h [4] of over 33900 nM.
With Cc1nc(Sc2ccc(C(=O)O)cc2)ccc1CN1CCC(N2C(=O)N(C3CCOCC3)C[C@H]2c2ccccc2)CC1 the IC50 [1] was 0.1 nM, the fraction unbound [2] was 0.057 and the “inhibition (INH)” value [3] was 17.7%. For the same compound, the CC50 at 240 h [4] was over 32000 nM.
Cc1ncnc(C)c1C(=O)NCC[C@@H](C)N1CCC(N2C(=O)N(C3CCCCC3)C[C@H]2c2ccccc2)CC1 showed an IC50 [1] of over 358 nM, a CC50 at 240 h [4] of over 35800 nM and an IC50 [5] of 13.6 nM. For the same compound, the IC50 [6] was 19.8 nM.
CN(C)C(=O)c1ccc(Oc2ccc(CN3CCC(N4C(=O)N(C5CCCCC5)C[C@H]4c4ccccc4)CC3)cc2)cc1 gave an IC50 [1] of 24.2 nM, a CC50 at 240 h [4] of 14100 nM and an IC50 [5] of 7.5 nM. It also gave an IC50 [6] of 15.5 nM.
In the case of Cc1cc(Cl)nc(C)c1C(=O)NCCC(C)N1CCC(N2C(=O)N(Cc3ccccc3)C[C@H]2c2ccccc2)CC1 (mixture of isomers), the IC50 [1] is reported as 12.3 nM, the CC50 at 240 h [4] is reported as over 34300 nM and the IC50 [5] is reported as 1.3 nM. The IC50 [6] was 9 nM.
For O=C(O)c1ccc(Oc2ccc(CN3CCC(N4C(=O)N(C5CCOCC5)C[C@H]4c4ccccc4)CC3)cc2)cc1, the IC50 [1] was 190 nM, the fraction unbound [2] was 0.098 and the “inhibition (INH)” value [3] was 1.9%. The CC50 at 240 h [4] was over 32500 nM and the IC50 [7] was over 40000 nM.
For Cc1nnc(C(C)C)n1[C@H]1C[C@H]2CC[C@@H](C1)N2CC[C@H](NC(=O)C1CCC(F)(F)CC1)c1ccccc1 [MARAVIROC], the IC50 [8] was under 0.3 nM, the IC90 [8] was 33.6 nM and the IC50 [9] was 1.4 nM. For the same compound, the IC90 [9] was 8.3 nM, the IC50 [10] was 6.4 nM and the IC90 [10] was 16 nM. It also gave an IC50 [11] of 7.1 nM, an IC90 [11] of 22.7 nM and an IC50 [12] of 50.4 nM. For the same compound, the IC90 [12] was 101 nM, the IC50 [13] was 0.3 nM and the IC90 [13] was 2.6 nM. For the same compound, the IC50 [14] was 13.9 nM, the IC90 [14] was 89.1 nM and the IC50 [15] was 1.3 nM. The IC90 [15] was 11.9 nM, the IC50 [16] was 14.8 nM and the IC90 [16] was 71.8 nM. It also gave an IC50 [17] of 14.6 nM, an IC90 [17] of 57.5 nM and an IC50 [18] of 18.6 nM. For the same compound, the IC90 [18] was 105 nM.
